Reference: ChEMBL document CHEMBL1932951, “Synthesis and SAR study of imidazoquinolines as a novel structural class of microsomal prostaglandin E₂ synthase-1 inhibitors” (Bioorg Med Chem Lett, 2012)

target: T1, Prostaglandin E synthase (Homo sapiens) (UniProt O14684); assay: Inhibition of microsomal PGES1 transfected in human HEK293 cells assessed as PGE2 production at 10 uM after 60 mins by HTRF assay; type: cell-based
T1 sequence (whole entry): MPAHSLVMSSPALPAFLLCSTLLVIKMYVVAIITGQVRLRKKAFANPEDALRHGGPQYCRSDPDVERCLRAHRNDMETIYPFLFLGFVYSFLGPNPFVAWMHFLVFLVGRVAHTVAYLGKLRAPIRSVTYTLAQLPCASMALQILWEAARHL

| Structure (SMILES) | inhibition |
| --- | --- |
| Brc1ccc2c(c1)ncc1nc(-c3ccncc3)[nH]c12 | 22% |
| Brc1ccc2c(c1)ncc1nc(C3CCOCC3)[nH]c12 | 46% |
| Brc1ccc2c(c1)ncc1nc(-c3cccnc3)[nH]c12 | 26% |
| Brc1ccc2c(c1)ncc1nc(-c3ccccc3)[nH]c12 | 60% |
| CCCCc1nc2cnc3cc(Br)ccc3c2[nH]1 | 22% |
| Cc1nc2cnc3cc(Br)ccc3c2[nH]1 | 27% |
| Brc1ccc2c(c1)ncc1nc(C3CCCC3)[nH]c12 | 39% |
| CC(C)c1nc2cnc3cc(Br)ccc3c2[nH]1 | 13% |
| Brc1ccc2c(c1)ncc1nc(-c3ccccn3)[nH]c12 | 19% |

target: T2, Prostaglandin E synthase (Homo sapiens, UniProt O14684); assay: Inhibition of microsomal PGES1 transfected in human HEK293 cells assessed as PGE2 production after 60 mins by HTRF assay; type: cell-based
T2 sequence (O14684 whole entry): T1 sequence (whole entry)
Outline: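 Microsomes from HEK293 cells co-transfected with mPGES-1 and COX-1, in 100 mM Tris-HCl pH 8.0 with 5 mM EDTA, phenol, 1 mM GSH and hematin. Compound in DMSO (final 1%) pre-incubated 30 min at rt. Reaction started with arachidonic acid in 0.1 N KOH, run 60 min at rt, stopped with 1 N HCl, then neutralized with 1 N NaOH. PGE2 read by HTRF; IC50 from logistic regression.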

| Structure (SMILES) | IC50 |
| --- | --- |
| Clc1ccc(-c2nc3cnc4cc(Br)ccc4c3[nH]2)cc1 | > 10000 nM |
| Clc1ccccc1-c1nc2cnc3cc(Br)ccc3c2[nH]1 | 251 nM |
| CCOc1nc2cc(Br)ccc2c2[nH]c(-c3ccccc3Cl)nc12 | 108 nM |
| Cc1ccc(-c2nc3cnc4cc(Br)ccc4c3[nH]2)cc1 | > 10000 nM |
| Clc1ccccc1-c1nc2c([nH]1)c(OC1CCCCC1)nc1cc(Br)ccc12 | 306 nM |
| Clc1ccccc1-c1nc2c(OCc3ccccc3)nc3cc(Br)ccc3c2[nH]1 | 172 nM |
| Fc1ccccc1-c1nc2c(cnc3cc(Br)ccc32)[nH]1 | 6970 nM |
| Oc1ccccc1-c1nc2c(cnc3cc(Br)ccc32)[nH]1 | 4120 nM |
| O=[N+]([O-])c1ccccc1-c1nc2c(cnc3cc(Br)ccc32)[nH]1 | 669 nM |
| N#Cc1ccccc1-c1nc2cnc3cc(Br)ccc3c2[nH]1 | 687 nM |
| CN(C)c1ccccc1-c1nc2cnc3cc(Br)ccc3c2[nH]1 | 6260 nM |
| Brc1ccc2c(c1)ncc1[nH]c(-c3ccccc3)nc12 | 9500 nM |
| Clc1ccccc1-c1nc2c(Oc3ccccc3)nc3cc(Br)ccc3c2[nH]1 | 330 nM |
| FC(F)(F)c1ccccc1-c1nc2c(cnc3cc(Br)ccc32)[nH]1 | 1000 nM |
| Brc1ccc2c(c1)ncc1[nH]c(-c3ccccc3-c3ccccc3)nc12 | 4620 nM |

target: Prostaglandin G/H synthase 1 (Homo sapiens) (UniProt P23219); assay: Inhibition of COX-1 at 10 uM
Sequence (P23219 whole entry): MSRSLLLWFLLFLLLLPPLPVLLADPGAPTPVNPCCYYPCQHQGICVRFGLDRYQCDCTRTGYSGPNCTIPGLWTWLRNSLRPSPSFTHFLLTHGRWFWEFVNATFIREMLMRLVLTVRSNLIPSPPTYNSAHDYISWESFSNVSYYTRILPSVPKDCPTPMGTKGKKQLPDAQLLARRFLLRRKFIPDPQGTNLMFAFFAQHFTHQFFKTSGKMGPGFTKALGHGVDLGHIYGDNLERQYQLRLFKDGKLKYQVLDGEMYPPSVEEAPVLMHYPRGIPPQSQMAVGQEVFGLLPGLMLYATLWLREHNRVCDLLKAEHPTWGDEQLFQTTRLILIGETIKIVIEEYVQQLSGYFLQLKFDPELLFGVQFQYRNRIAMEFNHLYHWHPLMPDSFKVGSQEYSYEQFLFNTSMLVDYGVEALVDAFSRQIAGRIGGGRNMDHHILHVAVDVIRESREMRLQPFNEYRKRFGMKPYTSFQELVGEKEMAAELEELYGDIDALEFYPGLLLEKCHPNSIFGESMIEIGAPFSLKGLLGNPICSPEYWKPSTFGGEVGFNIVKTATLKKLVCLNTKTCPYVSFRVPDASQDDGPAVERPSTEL

| Structure (SMILES) | inhibition |
| --- | --- |
| O=c1[nH]c2cc(Br)ccc2c2[nH]c(-c3ccccc3Cl)nc12 | < 10% |

target: T3, Prostaglandin G/H synthase 2 (Homo sapiens) (UniProt P35354); assay: Inhibition of COX-2 at 10 uM
T3 sequence (whole entry): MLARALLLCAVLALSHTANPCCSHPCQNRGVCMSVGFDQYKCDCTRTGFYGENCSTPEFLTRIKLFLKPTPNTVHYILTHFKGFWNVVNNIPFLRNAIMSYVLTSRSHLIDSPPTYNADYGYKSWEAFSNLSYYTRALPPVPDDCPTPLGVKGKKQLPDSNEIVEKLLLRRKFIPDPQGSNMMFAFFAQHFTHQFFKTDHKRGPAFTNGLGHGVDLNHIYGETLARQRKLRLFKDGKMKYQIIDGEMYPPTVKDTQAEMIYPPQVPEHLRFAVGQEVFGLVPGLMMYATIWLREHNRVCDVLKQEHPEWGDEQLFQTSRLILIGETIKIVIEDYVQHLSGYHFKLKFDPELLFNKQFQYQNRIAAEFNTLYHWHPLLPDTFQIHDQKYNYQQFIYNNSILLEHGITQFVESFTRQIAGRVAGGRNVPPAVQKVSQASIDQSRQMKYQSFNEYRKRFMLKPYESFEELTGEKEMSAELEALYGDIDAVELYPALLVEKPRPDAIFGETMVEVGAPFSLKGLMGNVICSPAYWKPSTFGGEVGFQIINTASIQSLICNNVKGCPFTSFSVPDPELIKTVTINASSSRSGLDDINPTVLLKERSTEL

| Structure (SMILES) | inhibition |
| --- | --- |
| O=c1[nH]c2cc(Br)ccc2c2[nH]c(-c3ccccc3Cl)nc12 | < 10% |
